Measured values published in ChEMBL document CHEMBL5705905, “Pharmacological targeting of kinases MST1 and MST2 augments tissue repair and regeneration” (Sci Transl Med, 2016).
pIC50, pKd: −log10 of the molar value. Calls of active or inactive are those of the source. No cut-off for these calls is given here.

How the values were obtained:
[1] = biological target: Serine/threonine-protein kinase 25 (Homo sapiens) (UniProt O00506); test: Inhibition of YSK1 (unknown origin) assessed as remaining activity at 1 uM by Kinome scan method relative to control
[2] = biological target: Interleukin-1 receptor-associated kinase 3 (Homo sapiens) (UniProt Q9Y616); test: Inhibition of IRAK3 (unknown origin) assessed as remaining activity at 1 uM by Kinome scan method relative to control
HepG2 [3] = test: Inhibition of Flag-tagged MST1 Y101F mutant (unknown origin) in human HepG2 cells assessed as MOB1 phosphorylation level at 0.3 to 10 uM by immunoblot analysis; assay type: cell-based; settings: dose 0.3-10 µM
[4] = biological target: Serine/threonine-protein kinase STK11 (Homo sapiens) (UniProt Q15831); test: Inhibition of LKB1 (unknown origin) assessed as remaining activity at 1 uM by Kinome scan method relative to control
[5] = AUC (0 to infinity) in male Sprague-Dawley rat at 5 mg/kg, iv measured for 24 hrs by LC-MS/MS analysis; assay type: ADME, organism-based; settings: in vivo
In short: (§1)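 Sprague-Dawley rats, single intravenous or oral dose. Parameters (half-life, AUC, bioavailability) reported in a supplementary table.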

Mus musculus [6] = test: In vivo inhibition of MST1/2 in mouse assessed as block in MOB1 phosphorylation level at 1 mg/kg, ip administration by immunoblot analysis; assay type: functional, organism-based
In short: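 Wild-type mice received escalating intraperitoneal doses, and livers were collected 3 h later. Liver lysates were immunoblotted for p-MOB1 and quantified relative to controls. Means ± SD, n = 3, Student's t test.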

[7] = biological target: Mitogen-activated protein kinase kinase kinase 11 (Homo sapiens) (UniProt Q16584); test: Inhibition of MLK3 (unknown origin) assessed as remaining activity at 1 uM by Kinome scan method relative to control
[8] = AUC (0 to infinity) in male Sprague-Dawley rat at 10 mg/kg, po measured for 24 hrs by LC-MS/MS analysis; assay type: ADME, organism-based; settings: in vivo; in short: as §1
[9] = Toxicity in DSS-induced mouse assessed as body weight loss at 1 mg/kg, ip administrated daily for over 1 to 21 days; assay type: organism-based; settings: in vivo, time 1-21 day
In short: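 Colitis was induced with oral DSS on days 1–7, with vehicle or 1 mg/kg i.p. daily, n = 12 per group. Body weight was recorded over days 1–21 as a percentage of day 1; means ± SD, Student's t test per time point.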

[10] = biological target: Ephrin type-A receptor 3 (Homo sapiens) (UniProt P29320); test: Inhibition of EPHA3 (unknown origin) assessed as remaining activity at 1 uM by Kinome scan method relative to control
[11] = biological target: Tyrosine-protein kinase JAK2 (Homo sapiens) (UniProt O60674); test: Inhibition of JAK2 JH1 domain (unknown origin) assessed as remaining activity at 1 uM by Kinome scan method relative to control
[12] = Inhibition of recombinant His-tagged full-length MST1 Y101F/D109A mutant (unknown origin) expressing in Escherichia coli assessed as MOB1 phosphorylation level incubated for 15 min by immunoblot analysis; set-up: species or system Homo sapiens
[13] = biological target: Serine/threonine-protein kinase ULK2 (Homo sapiens, UniProt Q8IYT8); test: Inhibition of ULK2 (unknown origin) in presence of ATP by enzymatic assay
[14] = Acute toxicity in wild-type mouse assessed as CK19-positive cells at 1 mg/kg,ip administrated daily for 2 months and after 2 weeks drug withdrawal by H and E staining based immunohistochemical analysis; assay type: organism-based; settings: in vivo, 1460 h
In short: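 Wild-type mice dosed 1 mg/kg i.p. daily for 2 months (vehicle 0.1% citric acid aqueous solution with 20% Kolliphor HS 15), or dosed and then withdrawn 2 weeks. Liver sections given H&E and IHC for CK19 and BrdU; positive cells counted, n = 3; means ± SD, Student's t test.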

[15] = test system: Epidermal growth factor receptor (Homo sapiens), P00533 [UNDEFINED MUTATION]; test: Inhibition of EGFR E746-A750del mutant (unknown origin) assessed as remaining activity at 1 uM by Kinome scan method relative to control
[16] = AUC (0 to t) in male Sprague-Dawley rat at 5 mg/kg, iv measured for 24 hrs by LC-MS/MS analysis; assay type: ADME, organism-based; settings: in vivo; in short: as §1
HepG2 [17] = test: Inhibition of Flag-tagged MST1 Y101F/D109A mutant (unknown origin) in human HepG2 cells assessed as MOB1 phosphorylation level at 0.3 to 10 uM by immunoblot analysis; assay type: cell-based; settings: dose 0.3-10 µM
[18] = biological target: Fibroblast growth factor receptor 2 (Homo sapiens) (UniProt P21802); test: Inhibition of FGFR2 (unknown origin) assessed as remaining activity at 1 uM by Kinome scan method relative to control
[19] = Acute toxicity in wild-type mouse assessed as ratio of liver weight to body weight at 1 mg/kg,ip administrated daily for 2 months and after 2 weeks drug withdrawal; assay type: organism-based; settings: in vivo, 1460 h
In short: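 Liver/body weight ratio in wild-type mice after 1 mg/kg i.p. daily for 2 months, or after a further 2 weeks off drug. n = 6; means ± SD, Student's t test. Vehicle was 0.1% citric acid aqueous solution with 20% Kolliphor HS 15.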

[20] = biological target: Casein kinase I isoform alpha-like (Homo sapiens) (UniProt Q8N752); test: Inhibition of CSNK1A1L (unknown origin) assessed as remaining activity at 1 uM by Kinome scan method relative to control
In short: (§2)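 Active-site-dependent competition-binding profiling (KINOMEscan) at 1 μM against a 468-kinase panel; compound supplied from a 10 mM DMSO stock. Read-out is ctrl% = (test signal − positive control signal)/(negative control signal − positive control signal) × 100. DMSO is the negative control (100%) and a control compound the positive control (0%). Lower ctrl% means tighter binding.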

[21] = biological target: Mitogen-activated protein kinase kinase kinase 19 (Homo sapiens) (UniProt Q56UN5); test: Inhibition of YSK4 (unknown origin) assessed as remaining activity at 1 uM by Kinome scan method relative to control
[22] = biological target: Serine/threonine-protein kinase LATS1 (Homo sapiens) (UniProt O95835); test: Inhibition of LATS1 (unknown origin) assessed as remaining activity at 1 uM by Kinome scan method relative to control
[23] = biological target: Serine/threonine-protein kinase 24 (Homo sapiens, UniProt Q9Y6E0); test: Binding affinity to MST3 (unknown origin) assessed as dissociation constant
Mus musculus [24] = test: Protection against APAP induced liver injury in mouse assessed as continual expansion of centrilobular necrotic lesions at 1 mg/kg, ip administered at 1.5 hrs by H&E staining; assay type: functional, organism-based
[25] = biological target: Rho-associated protein kinase 1 (Homo sapiens) (UniProt Q13464); test: Inhibition of ROCK1 (unknown origin) assessed as remaining activity at 1 uM by Kinome scan method relative to control
In short: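 KINOMEscan active-site competition binding assay at 1 μM against 468 kinases. Ctrl% = (test − positive control)/(negative control DMSO − positive control) × 100; lower values mean tighter binding.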

[26] = biological target: Mitogen-activated protein kinase 3 (Homo sapiens) (UniProt P27361); test: Inhibition of ERK1 (unknown origin) assessed as remaining activity at 1 uM by Kinome scan method relative to control
[27] = biological target: Citron Rho-interacting kinase (Homo sapiens) (UniProt O14578); test: Inhibition of CIT (unknown origin) assessed as remaining activity at 1 uM by Kinome scan method relative to control; in short: as §2

Sequence of Serine/threonine-protein kinase STK11 (Homo sapiens) (Q15831 whole entry): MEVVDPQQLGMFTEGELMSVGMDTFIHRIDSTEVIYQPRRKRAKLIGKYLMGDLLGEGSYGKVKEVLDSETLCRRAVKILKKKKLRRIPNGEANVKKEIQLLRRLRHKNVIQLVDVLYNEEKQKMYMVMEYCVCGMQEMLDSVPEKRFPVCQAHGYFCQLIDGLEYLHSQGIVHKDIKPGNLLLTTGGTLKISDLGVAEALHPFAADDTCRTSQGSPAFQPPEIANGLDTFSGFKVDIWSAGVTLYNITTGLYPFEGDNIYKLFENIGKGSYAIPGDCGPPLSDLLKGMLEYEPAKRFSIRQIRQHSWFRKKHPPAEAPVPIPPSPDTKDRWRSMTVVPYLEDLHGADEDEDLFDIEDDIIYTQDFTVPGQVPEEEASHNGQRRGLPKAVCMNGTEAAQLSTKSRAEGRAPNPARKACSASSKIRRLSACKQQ
Sequence of Mitogen-activated protein kinase 3 (Homo sapiens) (P27361 whole entry): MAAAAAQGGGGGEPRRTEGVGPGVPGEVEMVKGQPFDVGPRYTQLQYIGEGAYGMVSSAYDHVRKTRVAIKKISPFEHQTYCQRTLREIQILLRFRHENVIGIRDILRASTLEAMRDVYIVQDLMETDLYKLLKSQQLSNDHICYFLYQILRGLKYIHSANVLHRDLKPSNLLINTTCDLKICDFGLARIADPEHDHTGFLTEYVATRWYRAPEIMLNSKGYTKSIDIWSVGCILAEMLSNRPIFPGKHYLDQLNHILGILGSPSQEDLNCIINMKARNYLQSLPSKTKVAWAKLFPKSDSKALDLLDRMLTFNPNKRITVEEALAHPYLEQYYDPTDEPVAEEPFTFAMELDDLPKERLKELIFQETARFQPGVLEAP
Sequence of Serine/threonine-protein kinase LATS1 (Homo sapiens) (O95835 whole entry): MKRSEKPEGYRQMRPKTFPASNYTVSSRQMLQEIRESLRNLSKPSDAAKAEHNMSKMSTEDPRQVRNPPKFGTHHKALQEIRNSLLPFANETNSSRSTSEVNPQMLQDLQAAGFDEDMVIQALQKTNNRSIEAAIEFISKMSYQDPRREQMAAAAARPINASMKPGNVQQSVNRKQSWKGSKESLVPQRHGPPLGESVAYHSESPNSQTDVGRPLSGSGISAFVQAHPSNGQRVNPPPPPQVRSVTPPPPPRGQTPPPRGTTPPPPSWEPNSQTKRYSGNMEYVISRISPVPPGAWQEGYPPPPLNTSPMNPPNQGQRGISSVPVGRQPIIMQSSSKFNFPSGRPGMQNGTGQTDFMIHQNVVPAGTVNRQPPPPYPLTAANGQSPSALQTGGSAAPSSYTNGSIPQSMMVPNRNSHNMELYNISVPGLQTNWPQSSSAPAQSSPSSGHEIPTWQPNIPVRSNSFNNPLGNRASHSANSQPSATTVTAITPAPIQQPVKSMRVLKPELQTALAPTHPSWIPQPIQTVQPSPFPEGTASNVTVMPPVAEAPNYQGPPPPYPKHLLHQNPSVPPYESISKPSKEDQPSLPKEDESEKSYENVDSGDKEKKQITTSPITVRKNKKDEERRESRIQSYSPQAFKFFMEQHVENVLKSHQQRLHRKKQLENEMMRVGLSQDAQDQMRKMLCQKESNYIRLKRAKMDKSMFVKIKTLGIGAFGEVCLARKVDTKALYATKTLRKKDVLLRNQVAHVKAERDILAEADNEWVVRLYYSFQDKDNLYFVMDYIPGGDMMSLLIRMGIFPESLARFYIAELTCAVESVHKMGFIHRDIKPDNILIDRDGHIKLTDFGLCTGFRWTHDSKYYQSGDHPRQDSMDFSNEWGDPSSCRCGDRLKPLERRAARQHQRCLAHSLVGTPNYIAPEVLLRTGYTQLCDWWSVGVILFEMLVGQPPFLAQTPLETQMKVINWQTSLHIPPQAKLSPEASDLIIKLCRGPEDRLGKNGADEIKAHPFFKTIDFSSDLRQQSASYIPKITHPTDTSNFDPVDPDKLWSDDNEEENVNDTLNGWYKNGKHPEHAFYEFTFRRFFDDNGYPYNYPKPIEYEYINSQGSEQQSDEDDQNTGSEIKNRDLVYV
Sequence of Serine/threonine-protein kinase 24 (Q9Y6E0 whole entry): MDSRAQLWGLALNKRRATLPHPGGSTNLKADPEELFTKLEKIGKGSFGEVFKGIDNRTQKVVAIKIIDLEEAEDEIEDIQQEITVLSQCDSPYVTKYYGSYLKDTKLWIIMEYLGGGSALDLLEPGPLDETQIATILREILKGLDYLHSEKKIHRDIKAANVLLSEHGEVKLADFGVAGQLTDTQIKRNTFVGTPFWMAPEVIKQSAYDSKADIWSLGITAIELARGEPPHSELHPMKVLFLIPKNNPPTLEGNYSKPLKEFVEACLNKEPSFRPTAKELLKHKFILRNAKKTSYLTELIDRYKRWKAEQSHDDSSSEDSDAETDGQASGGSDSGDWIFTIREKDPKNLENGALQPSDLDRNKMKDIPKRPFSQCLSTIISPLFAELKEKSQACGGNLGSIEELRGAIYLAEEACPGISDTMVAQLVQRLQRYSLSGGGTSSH
Sequence of Interleukin-1 receptor-associated kinase 3 (Homo sapiens) (Q9Y616 whole entry): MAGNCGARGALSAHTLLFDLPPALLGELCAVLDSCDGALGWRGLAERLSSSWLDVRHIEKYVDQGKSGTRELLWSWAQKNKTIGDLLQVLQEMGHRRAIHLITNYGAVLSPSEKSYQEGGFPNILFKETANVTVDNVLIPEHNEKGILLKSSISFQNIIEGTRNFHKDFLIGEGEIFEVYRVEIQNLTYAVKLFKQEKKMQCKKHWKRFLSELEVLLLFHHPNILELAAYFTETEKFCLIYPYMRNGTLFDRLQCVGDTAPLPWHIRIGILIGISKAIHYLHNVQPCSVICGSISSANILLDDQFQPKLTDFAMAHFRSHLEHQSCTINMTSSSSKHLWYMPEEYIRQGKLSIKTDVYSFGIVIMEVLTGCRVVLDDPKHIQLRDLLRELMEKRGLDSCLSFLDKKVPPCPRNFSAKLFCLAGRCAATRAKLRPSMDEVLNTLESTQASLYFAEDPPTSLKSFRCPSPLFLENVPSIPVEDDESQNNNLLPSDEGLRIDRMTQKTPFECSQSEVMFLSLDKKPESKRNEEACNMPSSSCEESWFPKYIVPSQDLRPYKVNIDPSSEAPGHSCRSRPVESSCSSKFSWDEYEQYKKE
Sequence of Rho-associated protein kinase 1 (Homo sapiens) (Q13464 2-1354 limits assumed): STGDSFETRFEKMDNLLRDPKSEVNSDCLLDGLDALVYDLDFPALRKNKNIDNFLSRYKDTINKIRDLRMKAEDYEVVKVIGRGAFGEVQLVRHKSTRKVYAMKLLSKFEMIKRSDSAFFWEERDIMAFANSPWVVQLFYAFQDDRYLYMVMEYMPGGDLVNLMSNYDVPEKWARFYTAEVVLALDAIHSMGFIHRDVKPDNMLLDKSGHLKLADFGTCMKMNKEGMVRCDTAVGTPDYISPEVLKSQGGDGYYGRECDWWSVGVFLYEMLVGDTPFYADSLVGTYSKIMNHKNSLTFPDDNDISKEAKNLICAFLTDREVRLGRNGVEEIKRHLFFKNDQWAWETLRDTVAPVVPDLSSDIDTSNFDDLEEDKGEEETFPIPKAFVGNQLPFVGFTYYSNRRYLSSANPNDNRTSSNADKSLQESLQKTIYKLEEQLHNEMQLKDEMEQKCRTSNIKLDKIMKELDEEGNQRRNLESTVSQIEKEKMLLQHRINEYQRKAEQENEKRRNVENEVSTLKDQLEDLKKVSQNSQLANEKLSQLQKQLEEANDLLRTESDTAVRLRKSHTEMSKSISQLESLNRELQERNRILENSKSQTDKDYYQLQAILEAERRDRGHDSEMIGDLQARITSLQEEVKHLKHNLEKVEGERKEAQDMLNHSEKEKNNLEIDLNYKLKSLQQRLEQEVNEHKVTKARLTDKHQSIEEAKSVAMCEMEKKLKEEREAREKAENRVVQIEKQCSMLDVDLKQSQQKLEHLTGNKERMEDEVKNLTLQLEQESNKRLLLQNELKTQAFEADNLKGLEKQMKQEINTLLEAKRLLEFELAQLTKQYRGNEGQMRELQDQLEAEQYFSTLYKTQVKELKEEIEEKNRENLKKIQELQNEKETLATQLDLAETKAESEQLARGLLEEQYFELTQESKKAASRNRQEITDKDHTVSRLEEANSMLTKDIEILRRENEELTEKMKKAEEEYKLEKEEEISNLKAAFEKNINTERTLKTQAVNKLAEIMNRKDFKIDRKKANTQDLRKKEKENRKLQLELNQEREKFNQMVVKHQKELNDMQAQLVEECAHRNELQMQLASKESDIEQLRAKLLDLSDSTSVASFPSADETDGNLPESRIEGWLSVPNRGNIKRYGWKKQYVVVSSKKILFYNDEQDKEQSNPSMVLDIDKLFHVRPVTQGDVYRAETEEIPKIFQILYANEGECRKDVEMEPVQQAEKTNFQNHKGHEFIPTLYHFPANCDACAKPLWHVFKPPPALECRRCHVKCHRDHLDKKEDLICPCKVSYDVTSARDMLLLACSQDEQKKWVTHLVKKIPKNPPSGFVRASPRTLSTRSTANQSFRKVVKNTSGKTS
Sequence of Casein kinase I isoform alpha-like (Homo sapiens) (Q8N752 whole entry, canonical isoform): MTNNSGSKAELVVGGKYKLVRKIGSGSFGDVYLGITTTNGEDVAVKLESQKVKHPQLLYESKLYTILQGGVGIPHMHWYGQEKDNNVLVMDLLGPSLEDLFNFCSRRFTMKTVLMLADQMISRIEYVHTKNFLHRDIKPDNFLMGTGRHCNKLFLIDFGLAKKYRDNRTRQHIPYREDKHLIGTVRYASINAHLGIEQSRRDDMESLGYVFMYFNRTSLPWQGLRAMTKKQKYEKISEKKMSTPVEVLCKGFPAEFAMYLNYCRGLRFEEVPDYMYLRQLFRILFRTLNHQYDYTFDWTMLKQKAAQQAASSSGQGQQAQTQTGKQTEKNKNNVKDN

## CN1C(=O)c2sccc2N(C)c2nc(Nc3ccc(S(N)(=O)=O)cc3)ncc21
[1]
  Activity: 94%
[2]
  Activity: 100%
HepG2 [3]
  inhibition: Active
[4]
  Activity: 96%
[5]
  AUC(0-inf): 1270 ng·h/mL
Mus musculus [6]
  inhibition: Active
[7]
  Activity: 100%
[8]
  AUC(0-inf): 1040 ng·h/mL
[9]
  Activity: Toxic
[10]
  Activity: 91%
[11]
  Activity: 15%
[12]
  pIC50: 5.86
[13]
  pIC50: 7.38
[14]
  Activity: Non-Toxic
[15]
  Activity: 82%
[16]
  AUC(0-t) at 24 h: 1260 ng·h/mL
HepG2 [17]
  inhibition: Active
[18]
  Activity: 100%
[19]
  Activity: Toxic
[20]
  Activity: 93%
[21]
  Activity: 42%
[22]
  Activity: 100%
[23]
  pKd: 7.74
Mus musculus [24]
  Activity: Active
[25]
  Activity: 89%
[26]
  Activity: 100%
[27]
  Activity: 96%
